According to ChEMBL document CHEMBL1151196, “Chemical constituents from the mangrove plant, Aegiceras corniculatum” (J Nat Prod, 2004):
In brackets after ≈: the same amount, converted by molar mass.

Legend:
Assay type in all cases: functional, cell-based
U-937 = assay: Cytotoxicity against human U937 cells after 48 hrs by MTT assay; conditions: U-937, 48 h
In short: (§1)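 Cells kept in RPMI-1640 with 10% FBS, penicillin and streptomycin, at 37 °C under 5% CO2. Seeded at 2000/mL and grown 24 h, then given serial dilutions (100 to 1 μg/mL; DMSO stock diluted in medium). Vehicle control was 0.1% DMSO. After 48 h, MTT added for 4 h. Formazan dissolved in acid-isopropanol and read at 570 nm. Run in triplicate.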

Bel-7402 = assay: Cytotoxicity against human Bel7402 cells after 48 hrs by MTT assay; conditions: Bel-7402, 48 h; in short: as §1
HL-60 = assay: Cytotoxicity against human HL60 cells after 48 hrs by MTT assay; conditions: HL-60, 48 h; in short: as §1
HeLa = assay: Cytotoxicity against human HeLa cells after 48 hrs by MTT assay; in short: as §1

SMILES | IC50 (U-937) | IC50 (Bel-7402) | IC50 (HL-60) | IC50 (HeLa)
CCCCCCCCCCCC1=C(O)/C(=C2\C(=O)Oc3c2cc(OC)c(O)c3CCCCCCCCCCC)OC1=O | > 100 µg/mL | > 100 µg/mL | > 100 µg/mL | > 100 µg/mL
CCCCCCCCCCCC1=C(O)C(=O)c2c(CCCCCCCCCCC)cc(O)cc2C1=O | > 100 µg/mL | > 100 µg/mL | > 100 µg/mL | > 100 µg/mL
CCCCCCCCCc1cc(O)cc(O)c1OC | > 100 µg/mL | > 100 µg/mL | > 100 µg/mL | > 100 µg/mL
CCCCCCCCCCCC1=C(O)C(=O)C=C(OCC)C1=O | 1.3 µg/mL (≈ 4.03 µM) | 2.7 µg/mL (≈ 8.37 µM) | 2.5 µg/mL (≈ 7.75 µM) | 3.9 µg/mL (≈ 12.1 µM)
CCCCCCCCCCCC1=C(OC(C)=O)C(=O)C=C(OC)C1=O | > 100 µg/mL | > 100 µg/mL | > 100 µg/mL | > 100 µg/mL
CCCCCCCCCCCC1=CC(=O)C=C(OC)C1=O | > 100 µg/mL | > 100 µg/mL | > 100 µg/mL | > 100 µg/mL
CCCCCCCCCCCC1=C(O)C(=O)c2c(oc3c(CCCCCCCCCCC)c(O)c(OC)cc23)C1=O | > 100 µg/mL | > 100 µg/mL | > 100 µg/mL | > 100 µg/mL
CCCCCCCCCCCC1=C(O)C(=O)c2c(oc3cc(OC)c(O)c(CCCCCCCCCCC)c23)C1=O | > 100 µg/mL | > 100 µg/mL | > 100 µg/mL | > 100 µg/mL
CCCCCCCCCCCC1=C(O)C(=O)C=C(OC)C1=O [5-O-METHYLEMBELIN] | 1.5 µg/mL (≈ 4.86 µM) | 3.6 µg/mL (≈ 11.7 µM) | 3 µg/mL (≈ 9.73 µM) | 9 µg/mL (≈ 29.2 µM)
COc1cc2c(c(OC)c1OC)-c1ccc(OC)c(=O)cc1[C@@H](NC(C)=O)CC2 [COLCHICINE] | 0.1 µg/mL (≈ 0.25 µM) | 0.4 µg/mL (≈ 1 µM) |  | 
